Results on 97 compounds are retold here after ChEMBL document CHEMBL4513216, “Probing the Open Global Health Chemical Diversity Library for Multistage-Active Starting Points for Next-Generation Antimalarials” (ACS Infect Dis, 2020).

The data set is described as follows: Toxicity liver stage against HepG2, at 10uM. The data set is classed as cell-based. On the set-up: test concentration 10 uM, cell line HepG2-A16-CD81EGFP. The conditions noted are these: human, HepG2-A16-CD81EGFP cells; read-out: INHIBITION
The gist of the method: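 Uninfected HepG2-A16-CD81EGFP cells, 3 × 10^3 per well, 1536-well, plated on prespotted compound at 10 μM final, parasite-free screening media added to match infected plates; puromycin 10 μM positive, DMSO 0.5% negative; run in parallel with 48 h PbLuc assay at 37 °C, 5% CO2; viability by CellTiter-Glo luminescence, normalized to controls.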

Turning to `CC(C)(C)n1ncc2c1NC(=O)CC2c1ccc(OCC(N)=O)cc1` (configuration not stated), the cytotoxicity at 10 µM is 20.6%.
For `Cc1cnn(CC2CCCCN2CCCS(C)(=O)=O)c1` (configuration not stated), the cytotoxicity at 10 µM was -10.1%.
For `CN(C)C(=O)c1cc2ncc(C(=O)NC3CCCC3)cc2n1C`, the cytotoxicity at 10 µM was -2.63%.
Take `COc1cccc(CNCC2(COc3cccnc3)C[C@@H](O)[C@@H](O)C2)c1` (some centres not stated): the cytotoxicity at 10 µM is -5.57%.
As for `Cn1ccnc1N1CCN(C(=O)Cc2ccccc2)CC1`, the cytotoxicity at 10 µM turned out to be 3.13%.
With `CC(C)=CCN1C(=O)[C@@H]2CC[C@H]1CN(c1ncccc1C(N)=O)C2`, the cytotoxicity at 10 µM came to 6.13%.
Take `O=C(NCc1ccccc1CN1CCCC1)Nc1nncs1`: the cytotoxicity at 10 µM was 6.13%.
Turning to `COCCn1nc(C(=O)N2CCCC2c2cccc(F)c2)ccc1=O` (configuration not stated), the cytotoxicity at 10 µM was -5.5%.
As to `Cc1cnc2c(S(=O)(=O)NC3CCS(=O)(=O)C3)cccc2c1` (configuration not stated), the cytotoxicity at 10 µM is -2.28%.
As for `CCOc1cccc(C(=O)Nc2ccncc2)c1`, the cytotoxicity at 10 µM came out at 8.59%.
With `Cc1cc(C)n(CCCN(CCN2CCOCC2)Cc2ccco2)n1`, the cytotoxicity at 10 µM was determined as 8.97%.
For `Cc1oc(C)c(C(=O)N2CCN(Cc3cscn3)CC2)c1C`, the cytotoxicity at 10 µM was -10.6%.
Under `CC(C)Cc1noc(CN(C)C2CCCC2)n1` stands 0.274%; under `N#Cc1ccc(CN2C(=O)c3ccccc3CS2(=O)=O)cc1`, -4.17%.
Consider `Cc1occc1C(=O)N1CCCN(Cc2ncc(Cl)n2C)CC1`, for which the cytotoxicity at 10 µM was -1.25%.
Consider `O=c1[nH]nc2c(S(=O)(=O)N3CCCCC3)cccn12`, for which the cytotoxicity at 10 µM amounted to 2.41%.
For `O=C(Nc1c(N2CCCC2)cccc1N1CCCC1)c1ccccn1`, the cytotoxicity at 10 µM is -25.7%.
As for `O=C(NCC1(O)CCCC1)c1ccc2nsnc2c1`, the cytotoxicity at 10 µM is -5.37%.
On to `Cc1cc(CCC(=O)N2CC[C@H](O)C2)ccc1Br`, for which the cytotoxicity at 10 µM worked out at 2.35%.
The same measure for `Cc1cc(C)n(CC2CCCN2C(=O)CCc2cscn2)n1` (configuration not stated): -10.4%; for `COc1ccc(N(Cc2ccco2)C(=O)C2CCOC2)cc1F` (configuration not stated): -10.8%; for `CC(C)OC(=O)c1ccc(Cl)c(NC(=O)NCCN2CCOCC2)c1`: -54.4%.
As for `COCCN1CCN(C(=O)C(c2cccc(F)c2)N(C)C)CC1` (configuration not stated), the cytotoxicity at 10 µM stood at 9.63%.
`O[C@H]1CC[C@@H](Cc2cc(-c3ccc(F)cc3)on2)O[C@@H]1CNCC1CC1`: the cytotoxicity at 10 µM is -6.4%.
On to `CCC1CN(c2cnn(C)c(=O)c2Cl)CCO1` (configuration not stated), for which the cytotoxicity at 10 µM is -1.26%.
`Cc1csc2ncn(C(C)Cc3cccnc3)c(=O)c12` (configuration not stated): the cytotoxicity at 10 µM amounted to 6.9%.
As for `COc1ccc(N2CCCN(C(=O)Cc3csc(C)n3)CC2)cc1`, the cytotoxicity at 10 µM came to 3.91%.
The same measure for `CCC(CNC1CCN(C(C)=O)CC1)Oc1ccccc1Cl` (configuration not stated): -13.4%; for `Cc1ccc(CNC(=O)N(C)Cc2ccc([S+](C)[O-])cc2)s1` (configuration not stated): 6.75%.
As to `O=C(Nc1cccnc1)[C@H]1C[C@@H]2CCN(Cc3nccs3)C[C@@H]2O1`, the cytotoxicity at 10 µM is -68.2%.
Consider `CCNC(=O)C1(Cc2cc(-c3ccccc3)no2)CCCN(C)C1` (configuration not stated), for which the cytotoxicity at 10 µM stood at 5.31%.
Regarding `Cc1ccc(SCCCNC(=O)c2cn(C3CCC(N)CC3)nn2)cc1` (configuration not stated), the cytotoxicity at 10 µM was -8.33%.
With `CCc1ccc(CN2CCN(C(=O)C(C)C)[C@@H]3CS(=O)(=O)C[C@@H]32)cc1`, the cytotoxicity at 10 µM was 2.11%.
On to `COc1cc2nc(C)n(CC(=O)NCCCO)c(=O)c2cc1OC`, for which the cytotoxicity at 10 µM is -0.869%.
For the compound `Cc1c(Br)cccc1C(=O)Nc1cc(C(N)=O)n(C)c1`, the cytotoxicity at 10 µM was found to be 0.71%.
Under `Cc1cc(C)n(C2CCCN(C(=O)c3cn4cccnc4n3)C2)n1` (configuration not stated) stands -4.62%.
Turning to `O=C(C1CCCN(c2nc3ccccc3cc2CO)C1)N1CCCC1` (configuration not stated), the cytotoxicity at 10 µM was -47.5%.
In the case of `COC[C@@]12CCC[C@@H]1CN(C(=O)Cc1ccccn1)C2`, the cytotoxicity at 10 µM is -96.7%.
`O=C1CCC2(CCCN(Cc3ccccc3F)C2)N1CC1CC1` (configuration not stated): the cytotoxicity at 10 µM is 6.06%.
Consider `COc1ccc2cnn(CC(=O)NC3CCCC3)c(=O)c2c1OC`, for which the cytotoxicity at 10 µM was -2.86%.
`COCCCSc1ccc(NCc2scnc2C)cc1`: the cytotoxicity at 10 µM amounted to 55.3%.
Under `CC(C)(C)n1nc(C2CC2)cc1C(=O)NCC1(C(N)=O)CCOCC1` stands -11.1%; under `O=C(c1ccc2[nH]c(=O)[nH]c2c1)N1CCC(Nc2cccnn2)CC1`, 0.00528%.
Under `Cn1cc(CCCN2CCCC(c3cc(C(F)(F)F)[nH]n3)C2)cn1` (configuration not stated) stands -2.59%; under `Oc1cc(-c2ccsc2)nc(C2CCN(Cc3ccncc3)CC2)n1`, -7.7%.
In the case of `Cc1nc(NC2CCN(C(=O)C3CC3)CC2)c2cnn(C)c2n1`, the cytotoxicity at 10 µM is -2.13%.
Consider `CCOc1ccccc1N1CCN(CC2(O)CCCNC2)CC1` (configuration not stated), for which the cytotoxicity at 10 µM is -2.36%.
For `CC(C)(C)OC(=O)N1CCCCC1C(=O)NCc1cc[nH]n1` (configuration not stated), the cytotoxicity at 10 µM turned out to be 1.41%.
The same measure for `COC(=O)C1CCN(c2cc(C)nc(-c3ccncc3)n2)CC1`: 2.76%; for `Cc1nc(CNC(C)c2cccc(N3CCCC3=O)c2)cs1` (configuration not stated): 5.01%.
Regarding `CC1=CC[C@@H]2CN(C(=O)c3ccc(-c4nc[nH]n4)cc3)C[C@@H]2C1`, the cytotoxicity at 10 µM is 0.417%.
The same measure for `O=C1N(CCCc2ccccc2)CCCC1(O)CN1CCC(CO)CC1` (configuration not stated): -10.5%.
`Cc1cnc(N2CCC3(CC2)CC3CN(C)Cc2cccnc2)nc1` (configuration not stated): the cytotoxicity at 10 µM is -0.37%.
Regarding `Cn1ccnc1SCCNC(=O)CC1CCc2ccccc21` (configuration not stated), the cytotoxicity at 10 µM is -3.05%.
Consider `O=C(NCc1csc(Br)c1)c1cnccn1`, for which the cytotoxicity at 10 µM is -23.3%.
As for `CCc1cc(N[C@@H](CO)C(N)=O)n2nc(C)c(C)c2n1`, the cytotoxicity at 10 µM was -13.4%.
The same measure for `c1ccc(CN2C[C@H]3CC[C@@H](C2)N(Cc2nnc(C4CC4)o2)C3)cc1`: -8.42%; for `CC(N)Cc1ccccc1Sc1ccc(O)cc1` (configuration not stated): 3.76%.
Turning to `CCNC(=O)N1C[C@@H]2OCC(=O)N(Cc3cccnc3)[C@@H]2C1`, the cytotoxicity at 10 µM was found to be 7.95%.
Under `CC(C)N[C@@H]1CO[C@H](CNC(=O)c2cccs2)[C@H]1O` stands -3.65%; under `O=C(O)c1cc(NS(=O)(=O)c2ccccc2F)ccc1N1CCSCC1`, -5.27%.
As to `COc1ccc(C(=O)N2CCCC2c2ccco2)cc1OC` (configuration not stated), the cytotoxicity at 10 µM worked out at 1.03%.
On to `COc1nccnc1N1CCC2(CC1)C(=O)N(C)c1ccccc12`, for which the cytotoxicity at 10 µM was -4.89%.
On to `Oc1ccc(Cl)cc1CNCc1cccc(C(F)(F)F)c1`, for which the cytotoxicity at 10 µM is -6.13%.
The same measure for `CCNC(=O)CCC(=O)NC(Cc1ccccc1)c1sccc1C` (configuration not stated): -6.69%; for `CN(C)S(=O)(=O)N1CCC(Cn2cccn2)CC1`: -10.9%; for `CCCNC(=O)CNc1ccc(C(=O)N2CCCCC2C)cc1C` (configuration not stated): -7.67%.
As to `O=C(NCCCn1ccnc1)N1CCCC1c1ccncc1` (configuration not stated), the cytotoxicity at 10 µM was 25.4%.
For the compound `CN(C)CCOCc1nnc2n1CCN(Cc1ccco1)CC2`, the cytotoxicity at 10 µM is 2.19%.
Take `COCCCN1C(=O)CC[C@H]2CN(Cc3ccc4nonc4c3)CC[C@H]21`: the cytotoxicity at 10 µM stood at 2.46%.
Turning to `CC(=O)c1cccc(-c2c[nH]c(C)n2)c1`, the cytotoxicity at 10 µM was -0.916%.
The same measure for `CCS(=O)(=O)N1CCC2(CCN(Cc3nccs3)CC2)CC1`: 7.13%; for `O=C(c1ccsc1)N1CCc2c(COCc3ccncc3)cncc2C1`: -1.48%.
Consider `CCN(Cc1ccco1)C(=O)NCc1nnc2n1CCCCC2`, for which the cytotoxicity at 10 µM is -4.73%.
Regarding `COC(=O)N1CCCCC1C(=O)N1CCC(c2ccncc2)CC1` (configuration not stated), the cytotoxicity at 10 µM came to 11.7%.
Regarding `CN(C)CCN1CCO[C@H]2CN(C(=O)c3ccsc3)C[C@H]21`, the cytotoxicity at 10 µM was 3%.
In the case of `CC(=O)N1CCN(C(=O)c2ccc(Sc3ccccn3)cc2)CC1`, the cytotoxicity at 10 µM came out at 10.7%.
Take `CNc1nccnc1C1CN(Cc2ccc(OCC(=O)O)cc2)CCO1` (configuration not stated): the cytotoxicity at 10 µM is -5.73%.
As to `Cc1cccc(CN2CCCC2(C(N)=O)c2cnccn2)n1` (configuration not stated), the cytotoxicity at 10 µM is -21.9%.
With `CCN(CC1CCCO1)C(=O)Nc1cc(C(=O)OC)ccc1F` (configuration not stated), the cytotoxicity at 10 µM is -4.77%.
Turning to `CNC(=O)C1CN(c2ccnc(C)n2)CCN1Cc1ccccc1` (configuration not stated), the cytotoxicity at 10 µM was determined as 8.48%.
`COc1ccc(CCC(=O)Nc2ccc3ncn(C)c(=O)c3c2)cc1`: the cytotoxicity at 10 µM stood at 6.44%.
Under `Cc1csc(NC(=O)C2CSCCC(=O)N2)n1` (configuration not stated) stands 4.14%.
As to `CCCSCC(=O)N1CCC2(CC1)CC(c1ccccc1)CN(C)C2` (configuration not stated), the cytotoxicity at 10 µM was -7.29%.
The same measure for `CC(NC(=O)N(C)CCOc1ccccc1F)c1nncn1C` (configuration not stated): -9.92%; for `Cc1ccc(S(C)(=O)=O)cc1C(=O)NS(=O)(=O)c1ccc(Cl)cc1`: -13.5%; for `CC(c1nc(C(C)(C)C)no1)N1CCN(C(=O)CN2CCOCC2)CC1` (configuration not stated): -3.51%.
As to `NC(=O)CC1CCN(C(=O)c2cnc(-c3ccccc3F)s2)CC1`, the cytotoxicity at 10 µM was -0.608%.
For `NS(=O)(=O)CC1CCN(c2ncccc2C(F)(F)F)CC1`, the cytotoxicity at 10 µM is -3.16%.
On to `Cc1nn2cccnc2c1C(=O)N1CCCC(n2cccn2)C1` (configuration not stated), for which the cytotoxicity at 10 µM is -35.9%.
With `O=c1ccn(Cc2nc(-c3ccccc3F)cs2)c(=O)[nH]1`, the cytotoxicity at 10 µM is -1.2%.
Consider `COc1cccc(OCCn2c(C)c(C)oc2=O)c1`, for which the cytotoxicity at 10 µM was -7.12%.
As to `CC(C)N1CCCC(CNC(=O)CN(C)S(=O)(=O)c2ccccc2)C1` (configuration not stated), the cytotoxicity at 10 µM is -3.88%.
With `CC(O)CN1CCC(CNCc2c[nH]nc2C(C)(C)C)CC1` (configuration not stated), the cytotoxicity at 10 µM is -8.55%.
As for `C=C(C)COc1cccc(C(=O)N(C)Cc2cc(CC)no2)c1`, the cytotoxicity at 10 µM was -3.42%.
For `N#Cc1ccc(NC2CCN(c3ncccn3)CC2)cc1Cl`, the cytotoxicity at 10 µM came to 8.8%.
On to `Cc1cc(CN2CCN(Cc3ccccc3F)CC2)no1`, for which the cytotoxicity at 10 µM was 4.51%.
